# Sampled rows, rich in hits. Any-hit rate of the full collection: about 3%.
# C2C12 statin: protects C2C12 myotubes from simvastatin toxicity. 0.78% of 330,000 active. ATP luminescence, 48 h; scaled: DMSO 0, geranylgeraniol control 100. rescue of ATP level, % at 7.49 µM. AID 602340;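 active means mean ATP rescue above about 67%, or every replicate alone reaching that limit, limit read from the data, passing the limit was not always enough; inconclusive means no clear call, values can overlap the other calls; inactive means mean under the limit and some replicate under it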;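 further: myotubes were challenged with 10 µM simvastatin during compound exposure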
# Cneo AK release: Cryptococcus neoformans lysis via adenylate kinase release; C. neoformans lysis, adenylate kinase release luminescence, 4 h; normalised: neutral wells 0, clomiphene wells 100; lysis activity, % at 15 µM; 0.2% of 360,000 active; AID 651654;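 active means mean lysis activity across replicates of at least 80%, whatever share of replicates individually reach that level; inactive means mean lysis activity below 80%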
#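 Material – log-phase Cryptococcus neoformans yeast cells · Input – 5 × 10^6 yeast cells/mL · Medium – fresh YPD growth medium · Doses – single compound concentration per well · Timing – static 4 h at 37 °C with compound, 1 h detection · Detection – adenylate kinase release luminescence · Read-out – signal increase indicating cell lysis · Control set – Clomiphene as positive lysis control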
# PGC1a acetyl inh: modulators of PGC1a acetylation. 0.17% of 350,000 active. inhibition, % at 15.6 µM. U2OS PGC1a acetylation, AlphaScreen anti-acetyl-lysine; with virally co-expressed GCN5 acetyltransferase;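 active means every replicate shows inhibition of at least 40%; inconclusive means mean inhibition at least 40% but some replicate below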;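 further: 0% = neutral control wells and 100% = positive control wells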
# S100A4 MyoIIA: S100A4-myosin IIA interaction inhibition. P26447. 0.14% of 360,000 active. S100A4/TAMRA-MyoIIA peptide fluorescence polarization. inhibition, % at 10.7 µM;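 active means mean inhibition of at least 70% across replicates, with every replicate also reaching that level; inconclusive means mean inhibition reaches 70% but some replicates fall short; inactive means mean inhibition below 70%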
# Target sequence (P26447 whole entry, looked up): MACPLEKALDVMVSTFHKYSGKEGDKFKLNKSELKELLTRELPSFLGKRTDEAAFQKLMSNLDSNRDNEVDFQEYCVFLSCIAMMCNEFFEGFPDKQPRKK
#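 Test system: S100A4 monomer protein; Medium: HEPES pH 7.2 with CaCl2, KCl, NaCl, DTT, Triton; Probe or stimulus: TAMRA-labelled myosin IIA heavy-chain peptide probe, 5 nM; Doses: one dose per compound; Times: polarization read 5 min after assay mix addition, stable 5–60 min; Benchmarks: neutral control DMSO, positive control TFP.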
# SIRT5 block: sirtuin-5 (human) deacylase inhibition. 1.1% of 330,000 active. inhibition, % at 15 µM. Purified SirT5, succinyl-peptide AMC, trypsin-coupled fluorescence. AID 652115. Q9NXA8; in the data active means inhibition above about 15%; inconclusive means no clear call, values can overlap the other calls
# Target sequence (Q9NXA8 whole entry, looked up): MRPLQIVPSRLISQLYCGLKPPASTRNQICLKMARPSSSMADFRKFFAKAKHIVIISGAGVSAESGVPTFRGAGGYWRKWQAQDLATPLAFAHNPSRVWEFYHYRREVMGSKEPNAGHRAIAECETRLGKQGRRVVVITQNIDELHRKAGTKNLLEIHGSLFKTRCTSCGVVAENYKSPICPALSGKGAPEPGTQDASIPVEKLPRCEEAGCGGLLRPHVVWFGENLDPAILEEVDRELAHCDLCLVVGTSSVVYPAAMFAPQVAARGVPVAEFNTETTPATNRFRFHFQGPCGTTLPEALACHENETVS
# Ecoli rRNA inh: inhibitors of bacterial rRNA selective over humanized ribosomes; E. coli WT GFP vs humanized-ribosome RFP mutants, fluorescence, 24 h; stronger effect = lower value; DMSO median 0, no signal -100; GFP signal change (wild-type ribosome), % (no concentration beside the values); 1.6% of 350,000 active;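 active means significant combined selectivity score with lowered wild-type GFP, culture density cut under 30%, mutant RFP and density less affected; inactive means any of these conditions unmet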
# AID977621: wild-type E. coli growth inhibition versus H69 humanized strain – H69 mutant RFP, wild-type GFP, cherry-pick, dose response; 1,900 tested, under 10 active; fluorescence, 24 h; shares compounds with Ecoli rRNA inh; activity change, negative = inhibition at 50 µM;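 active means Wild-type ribosome reporter drop at least double the humanized mutant ribosome reporter drop, growth loss under a set limit; inconclusive means no clear call, values can overlap the other calls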;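 further: wild-type GFP and H69 mutant RFP strains grown together 50/50 in each well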
# AID977628: E. coli growth inhibition, wild-type GFP versus h24 humanized RFP strain, dose response, h24 mutant RFP vs wild-type GFP, cherry-pick | shares compounds with Ecoli rRNA inh | E. coli WT GFP strain growth, fluorescence, 24 h | activity change, negative = inhibition at 50 µM | 1,900 tested, under 10 active;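 active means compound lowering the normal-ribosome reporter at least twice as much as the humanized-ribosome reporter, growth loss under a set limit; inconclusive means no clear call, values can overlap the other calls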;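 further: wild-type GFP and h24 humanized RFP strains co-cultured 1 to 1 per well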
# * marks the source's active call; other numbers are inactive results; ? = inconclusive; . = not tested or not shown; ! = a repeat was not active.
SMILES,C2C12 statin,Cneo AK release,PGC1a acetyl inh,S100A4 MyoIIA,SIRT5 block,Ecoli rRNA inh,AID977621,AID977628
O=C(NCc1ccc(Cl)cc1)c1csc(-c2cccnc2)n1,16,.,15,1,-1,-37*,?,.
O=C(O)CSc1nc(-c2ccc(Cl)cc2)nc2c1oc1ccccc12,.,2,.,-4,0,-48,.,.
COc1ccc(/C=C2\SC(N3CCCCC3)=NC2=O)cc1,22,0,7,-3,-3,-4,.,.
COc1ccc(C(CC(=O)c2ccc(O)cc2)S(=O)(=O)c2ccc(C)cc2)cc1 (stereo not drawn),-13,-3,-10,-3,5,-24*,-0.51,-11
CC(C)c1ccc(-c2nc3ccccc3s2)cc1,.,.,.,-4,0,-16*,-3.1,-4.9
CN(C)CCCN(C(=O)CCSc1ccccc1)c1nc2cc3c(cc2s1)OCO3,26,0,-3,0,-3,-31*,-5.2,-3.8
CN(CC(=O)Nc1ccc(F)cc1)C(=O)Cn1c(=O)oc2ccccc21,-2,0,2,-13,-5,4,.,.
COc1ccccc1CN1[C@@H]2c3cccc(=O)n3C[C@@H]2[C@@H](CO)[C@@H]1C(=O)NCCc1ccncc1,28,-2,.,4,-5,-2,.,.
COc1ccccc1C(=O)Nc1cccc2cccnc12,-26,-1,.,-2,-4,-30*,-8.4,.
O=C(C[C@H]1C[C@H]2c3cc(NC(=O)Cc4ccncc4)ccc3O[C@H]2[C@H](CO)O1)NCc1ccc(-c2ccccc2)cc1,7,3,-2,-3,3,-4,.,.
Cc1cc(C)n2nc(C(=O)Nc3cccc(S(=O)(=O)N(C)c4ccccc4)c3)nc2n1,5,.,.,1,-4,-26*,-15,.
O=S(=O)(c1cccs1)N1CN(Cc2ccccc2)c2nc3ccccc3nc21,.,.,0,.,.,.,.,.
Nc1ccccc1Nc1ccc([N+](=O)[O-])cc1[N+](=O)[O-],.,.,.,-4,-1,-24*,-17,-19
O=C1c2ccccc2C(c2nnnn2Cc2ccccc2)N1Cc1cccc(F)c1 (stereo not drawn),.,.,.,1,-5,-23*!,-4.9,-5.4
COCC#Cc1ccc2c(c1)O[C@H](CN(C)C(=O)C1CC1)[C@@H](C)CN([C@@H](C)CO)S2(=O)=O,-31,-9,-6,-15,-2,3,.,.
CO[C@H]1CN(C)C(=O)c2ccc(NC(=O)c3ccc(F)cc3)cc2OC[C@@H](C)N(C(=O)CN(C)C)C[C@H]1C,7,.,-10,.,.,3,.,.
CN(c1ccc(C(=O)NCc2cccs2)cc1)S(=O)(=O)c1ccccc1,4,.,.,2,.,-18*,-5.3,-4.9
CCOC(=O)OC[C@@H]1[C@@H]2NC(=O)N(C)[C@@]1(COCc1ccc(OC)cc1)Oc1ccccc12,.,4,7,-9,0,.,.,.
Cc1ccc(OCCC(=O)OCC(=O)NCc2ccccc2)cc1,.,.,6,2,-2,9,.,.
C[C@@H]1CN([C@H](C)CO)C(=O)Cc2cc(NC(=O)C3CC3)ccc2O[C@H]1CN(C)S(=O)(=O)c1cn(C)cn1,-4,-6,6,6,3,-1,.,.
O=[N+]([O-])c1cncc([N+](=O)[O-])c1Nc1cccc(O)c1,22,-2,-4,3,0,-26*,.,-11
COCCN1C(=O)c2ccc(C(=O)Nc3cccnc3)cc2C1=O,3,0,5,-4,2,7,.,.
O=[N+]([O-])c1ccc(/C=N/N=C/c2ccc([N+](=O)[O-])o2)o1,.,.,.,-7,-2,10,.,.
Cc1cc(-c2ccc(C)c(S(=O)(=O)NCC3CCN(Cc4ccccc4F)CC3)c2)on1,-33,-1,-17,-12,-3,-16*,-9,-6.6
CC(=O)c1c(C)[nH]c(C(=O)Nc2nc(C)cs2)c1C,-13,-3,-3,0,1,-21*,-20,-17
CCc1ccc(CN2CCCC(CNS(=O)(=O)c3ccc(OC)cc3)C2)cc1 (stereo not drawn),.,.,.,-34,3,-22*,-16,?
CN(CC(=O)Nc1cccc(F)c1)C(=O)Cn1c(=O)oc2ccccc21,14,-1,0,-7,1,-17*,-4.9,-5
